The structures appear in SMILES notation.

This is an account of results in ChEMBL document CHEMBL1121996, “A new stable prostacyclin mimic, 7-oxoprostaglandin I2” (J Med Chem, 1982).

The species entered for one experiment is Homo sapiens. Put plainly: Inhibitory concentration of compound in human platelet rich plasma against 2 umol of ADP-induced aggregation. The format is functional.
Experiment [1] deals with Canis familiaris. In words: Percent change in cardiac out put produced by the compound on dogs by intravenous infusion rate of 50 ng/kg/min. The format is functional, Canis lupus familiaris, Heart. The gist of the method:
(§1)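 The compound was infused into a femoral vein at increasing concentrations, each dose level for 3 min. Mean peripheral blood pressure was taken in the femoral artery and heart rate by cardiotachometer. Total and coronary vascular resistance were calculated as blood pressure divided by the corresponding flow. Values are maximum changes as percent of resting values.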

In experiment [2] the test system is Canis familiaris. Put plainly: Percent change in blood pressure produced by the compound on dogs by intravenous infusion rate of 50 ng/kg/min. The class given is functional, Canis lupus familiaris. In outline: as §1
The target of experiment [3] is Adenylate cyclase type 1 (Homo sapiens) (UniProt Q08828). Put plainly: Activation of human platelet adenylate cyclase at the concentration of 1 uMol. The format is functional. The gist of the method:
(§2)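 Adenylate cyclase in membranes prepared from human platelet-rich plasma, compound tested as Na salt. Activity is given as percent (mean ± SE) of measurable enzyme activity without drug, n = 8, with significance tested against the respective control. The method follows ref 17.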

The test system of experiment [4] is Canis familiaris. Put plainly: Percent change in coronary resistance produced by the compound on dogs by intravenous infusion rate of 50 ng/kg/min. The class given is functional, Canis lupus familiaris. The gist of the method: as §1
Experiment [5] has as its system Canis familiaris. In words: Percent change in total peripheral resistance produced by the compound on dogs by intravenous infusion rate of 50 ng/kg/min. The format is functional, Canis lupus familiaris. In outline:
as §1

In experiment [6] the target is Adenylate cyclase type 1 (Homo sapiens) (UniProt Q08828). In words: Activation of human platelet adenylate cyclase at the concentration of 10 uMol. The class given is functional. In outline: as §2
The test system of experiment [7] is Canis familiaris. Put plainly: Percent change in heart rate produced by the compound on dogs by intravenous infusion rate of 50 ng/kg/min. The format is functional, Canis lupus familiaris. In outline: as §1
The species named for the next experiment is Bos taurus. Put plainly: Effective concentration of compound for relaxation of bovine coronary artery. The format is functional.
Experiment [8] concerns Canis familiaris. Put plainly: Percent change in heart rate produced by the compound on dogs by intravenous infusion rate of 500 ng/kg/min. The format is functional, Canis lupus familiaris. In outline: as §1
Experiment [9] has as its system Canis familiaris. Put plainly: Percent change in total peripheral resistance produced by the compound on dogs by intravenous infusion rate of 500 ng/kg/min. The class given is functional, Canis lupus familiaris. The gist of the method: as §1
In experiment [10] the test system is Canis familiaris. Put plainly: Percent change in cardiac out put produced by the compound on dogs by intravenous infusion rate of 5000 ng/kg/min. The class given is functional, Canis lupus familiaris, Heart. The gist of the method: as §1
For experiment [11], the system named is Canis familiaris. In words: Percent change in blood pressure produced by the compound on dogs by intravenous infusion rate of 500 ng/kg/min. The class given is functional, Canis lupus familiaris. In outline:
as §1

Experiment [12] has as its system Canis familiaris. In words: Percent change in blood pressure produced by the compound on dogs by intravenous infusion rate of 5000 ng/kg/min. The class given is functional, Canis lupus familiaris. The gist of the method: as §1
In experiment [13] the test system is Canis familiaris. In words: Percent change in total peripheral resistance produced by the compound on dogs by intravenous infusion rate of 1000 ng/kg/min. The class given is functional, Canis lupus familiaris. The gist of the method:
as §1

Experiment [14] deals with Canis familiaris. In words: Percent change in coronary resistance produced by the compound on dogs by intravenous infusion rate of 5000 ng/kg/min. The class given is functional, Canis lupus familiaris. In outline:
as §1

For experiment [15], the system named is Canis familiaris. In words: Percent change in heart rate produced by the compound on dogs by intravenous infusion rate of 5000 ng/kg/min. The format is functional, Canis lupus familiaris. The gist of the method: as §1
In experiment [16] the test system is Canis familiaris. Put plainly: Percent change in heart rate produced by the compound on dogs by intravenous infusion rate of 1000 ng/kg/min. The format is functional, Canis lupus familiaris. The gist of the method:
as §1

Experiment [17] relates to Canis familiaris. In words: Percent change in coronary resistance produced by the compound on dogs by intravenous infusion rate of 500 ng/kg/min. The format is functional, Canis lupus familiaris. In outline: as §1
Experiment [18] concerns Canis familiaris. Put plainly: Percent change in blood pressure produced by the compound on dogs by intravenous infusion rate of 1000 ng/kg/min. The format is functional, Canis lupus familiaris. The gist of the method: as §1
The test system of experiment [19] is Canis familiaris. Put plainly: Percent change in total peripheral resistance produced by the compound on dogs by intravenous infusion rate of 5000 ng/kg/min. The format is functional, Canis lupus familiaris. The gist of the method:
as §1

Experiment [20] deals with Canis familiaris. Put plainly: Percent change in cardiac out put produced by the compound on dogs by intravenous infusion rate of 1000 ng/kg/min. The format is functional, Canis lupus familiaris, Heart. The gist of the method:
as §1

In experiment [21] the test system is Canis familiaris. In words: Percent change in coronary resistance produced by the compound on dogs by intravenous infusion rate of 1000 ng/kg/min. The class given is functional, Canis lupus familiaris. In outline:
as §1

In experiment [22] the test system is Canis familiaris. In words: Percent change in cardiac out put produced by the compound on dogs by intravenous infusion rate of 500 ng/kg/min. The class given is functional, Canis lupus familiaris, Heart. In outline: as §1

Chain of Adenylate cyclase type 1 (Homo sapiens) (Q08828 whole entry, looked up, the tested form may be a part): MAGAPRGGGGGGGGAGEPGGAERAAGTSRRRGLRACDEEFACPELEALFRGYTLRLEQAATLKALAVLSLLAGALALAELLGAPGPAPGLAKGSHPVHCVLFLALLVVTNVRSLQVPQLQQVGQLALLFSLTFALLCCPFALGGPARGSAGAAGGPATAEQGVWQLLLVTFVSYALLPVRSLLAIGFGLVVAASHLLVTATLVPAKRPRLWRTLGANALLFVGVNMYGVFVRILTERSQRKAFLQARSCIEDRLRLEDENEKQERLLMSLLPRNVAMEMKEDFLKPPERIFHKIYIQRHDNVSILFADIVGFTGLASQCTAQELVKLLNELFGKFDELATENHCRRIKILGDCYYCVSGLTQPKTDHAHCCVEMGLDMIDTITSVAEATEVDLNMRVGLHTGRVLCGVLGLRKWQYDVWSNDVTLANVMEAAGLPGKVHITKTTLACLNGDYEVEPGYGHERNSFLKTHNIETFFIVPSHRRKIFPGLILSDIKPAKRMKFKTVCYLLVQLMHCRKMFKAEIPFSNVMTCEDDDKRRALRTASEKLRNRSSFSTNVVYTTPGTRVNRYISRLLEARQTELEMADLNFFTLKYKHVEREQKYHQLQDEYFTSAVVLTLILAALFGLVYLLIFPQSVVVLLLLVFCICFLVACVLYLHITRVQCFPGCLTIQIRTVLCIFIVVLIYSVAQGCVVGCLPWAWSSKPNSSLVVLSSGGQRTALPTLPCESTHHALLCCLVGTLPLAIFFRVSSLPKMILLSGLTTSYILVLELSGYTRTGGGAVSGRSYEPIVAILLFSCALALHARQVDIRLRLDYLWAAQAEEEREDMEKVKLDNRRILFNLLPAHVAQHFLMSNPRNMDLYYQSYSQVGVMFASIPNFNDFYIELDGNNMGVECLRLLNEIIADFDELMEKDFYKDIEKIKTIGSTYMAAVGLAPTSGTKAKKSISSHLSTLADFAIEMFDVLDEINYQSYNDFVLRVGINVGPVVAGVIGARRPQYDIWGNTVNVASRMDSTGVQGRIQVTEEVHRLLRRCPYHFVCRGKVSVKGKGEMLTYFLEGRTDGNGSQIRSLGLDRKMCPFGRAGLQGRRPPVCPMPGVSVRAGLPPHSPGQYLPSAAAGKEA

For the compound `CCCCC[C@H](O)/C=C/[C@@H]1[C@H]2C(=O)/C(=C/CCCC(=O)[O-])O[C@H]2C[C@H]1O.[Na+]`, the IC50 (usually the concentration needed to halve the response being measured) in the experiment listed under Homo sapiens came to 15 ng/mL.
Take `CCCCC[C@H](O)/C=C/[C@@H]1[C@H]2C/C(=C/CCCC(=O)[O-])O[C@H]2C[C@H]1O.[Na+]` [EPOPROSTENOL SODIUM]: in the experiment filed under Homo sapiens, the IC50 was determined as 1 ng/mL. Moreover, the Hemodynamic change in the experiment on Canis familiaris [1] is given as -5.6%; in the experiment on Canis familiaris [2] it was -13.6%; with Canis familiaris [4] it was -2.8%; in the experiment on Canis familiaris [5] it was -11.5%; with Canis familiaris [7] it was 3.6%. In addition, the Activity in [3] turned out to be 374%; in [6], 1740%. The EC50 (as a rule, the concentration needed to bring the measured effect to its halfway point) in the experiment listed under Bos taurus was found to be 43 nM.
As to `CCCCC[C@H](O)/C=C/[C@H]1[C@H](O)CC2O/C(=C\CCCC(=O)[O-])C(=O)[C@@H]21.[Na+]` (stereo partly drawn), the Hemodynamic change with Canis familiaris [8] is 0%; in the experiment with Canis familiaris [9], -8.3%; in the experiment with Canis familiaris [10] it was -22.3%; in the experiment on Canis familiaris [11], -8.1%; with Canis familiaris [12], -49%; with Canis familiaris [13], -13.3%. The Hemodynamic change is reported as -28.8% in the experiment on Canis familiaris [14]; -13.8% in the experiment on Canis familiaris [15]; -2% in the experiment with Canis familiaris [16]; -2.2% in the experiment with Canis familiaris [17]; -13.3% in the experiment on Canis familiaris [18]; -40.7% with Canis familiaris [19]. The results for the Hemodynamic change with Canis familiaris [20], in the experiment on Canis familiaris [21] and in the experiment on Canis familiaris [22] were -3.9%, -6.1% and -1.6%, respectively. In addition, the results for the Activity in experiment [3] and in experiment [6] were 239% and 825%, respectively. The same compound displayed an EC50 in the experiment listed under Bos taurus of 402 nM.
